The record followed here is ChEMBL document CHEMBL2086312, “Synthesis and biological evaluation of new 5-benzylated 4-oxo-3,4-dihydro-5H-pyridazino[4,5-b]indoles as PI3Kα inhibitors” (Eur J Med Chem, 2012).

A value given as a limit tells only on which side of the number the result lay.

In data set [1] the target is Dual specificity tyrosine-phosphorylation-regulated kinase 1A (Rattus norvegicus, UniProt Q63470). In words: Inhibition of rat recombinant GST-tagged DYRK1A expressed in Escherichia coli using myelin basic protein substrate.
For data set [2], the target named is Cyclin-dependent kinase 5/CDK5 activator 1 (Homo sapiens, UniProt Q00535). In words: Inhibition of human recombinant CDK5/P25 using myelin basic protein substrate. In kind it is protein-complex assay.
For data set [3], the target named is PI3-kinase p110-alpha/p85-alpha (Homo sapiens, UniProt P42336). Put plainly: Inhibition of PI3K p110alpha/p85alpha by fluorescence based immunoassay. In kind it is protein-complex assay. In a few lines: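 ADAPTA TR-FRET ADP-detection kinase assay. Detection used 6 nM Eu-anti-ADP antibody, 12 nM Alexa647-ADP tracer and 30 mM EDTA for 30 min. Read-out was excitation 340 nm with 665/615 nm emission ratio, converted to % conversion via an ATP–ADP titration curve.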

Data set [4] has as its system Huh-7. In words: Antiproliferative activity against human HuH7 cells incubated for 48 hrs by […] dye staining based assay. Type of data set: functional, cell-based. To be noted: Huh-7, 48 h. In a few lines: (§1)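 After 24 h attachment, they were exposed 48 h to increasing concentrations of 0.1 to 25. Cells were then fixed in cold 90% ethanol/5% acetic acid, nuclei were Hoechst-stained, and nuclei were counted by automated imaging.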

Data set [5] has as its system Caco-2. In words: Antiproliferative activity against human Caco2 cells incubated for 48 hrs by […] dye staining based assay. In kind it is functional, cell-based. To be noted: Caco-2, 48 h. In a few lines:
as §1

For data set [6], the system named is MDA-MB-231. In words: Antiproliferative activity against human MDA-MB-231 cells incubated for 48 hrs by […] dye staining based assay. The settings on record: MDA-MB-231, 48 h. Type of data set: functional, cell-based. In a few lines:
as §1

Data set [7] deals with HCT-116. In words: Antiproliferative activity against human HCT116 cells incubated for 48 hrs by […] dye staining based assay. In kind it is functional, cell-based. The settings on record: HCT-116, 48 h. The essentials:
(§2)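 Cells were grown per ECACC recommendations and seeded in triplicate at 2 × 10³ (HCT-116) or 4 × 10³ (other lines) per well. After 24 h attachment, they were exposed 48 h to increasing concentrations of 0.1 to 25. Cells were then fixed in cold 90% ethanol/5% acetic acid, nuclei were Hoechst-stained, and nuclei were counted by automated imaging.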

Data set [8] has as its system PC-3. Put plainly: Antiproliferative activity against human PC3 cells incubated for 48 hrs by […] dye staining based assay. In kind it is functional, cell-based. To be noted: PC-3, 48 h. In a few lines:
as §2

Data set [9] has as its system NCI-H727. In words: Antiproliferative activity against human NCI-H727 cells incubated for 48 hrs by […] dye staining based assay. In kind it is functional, cell-based. The settings on record: NCI-H727, 48 h. The essentials:
as §2

Data set [10] can be described thus: Antiproliferative activity against human Skin fibroblasts incubated for 48 hrs by […] dye staining based assay. The settings on record: Skin fibroblast. The essentials: as §2
Data set [11] has as its system Caco-2. In words: Antiproliferative activity against human Caco2 cells assessed as cell diminution incubated for 48 hrs by […] dye staining based assay. Type of data set: functional. The essentials:
as §2

The subject of data set [12] is PC-3. Put plainly: Antiproliferative activity against human PC3 cells assessed as cell diminution incubated for 48 hrs by […] dye staining based assay. Type of data set: functional. In a few lines:
as §2

Data set [13] in a line: Antiproliferative activity against human Skin fibroblasts assessed as cell diminution incubated for 48 hrs by […] dye staining based assay. The settings on record: skin fibroblast. The essentials: as §2
The test system of data set [14] is Huh-7. Put plainly: Antiproliferative activity against human HuH7 cells assessed as cell diminution incubated for 48 hrs by […] dye staining based assay. In kind it is functional. The essentials:
as §2

The subject of data set [15] is NCI-H727. In words: Antiproliferative activity against human NCI-H727 cells assessed as cell diminution incubated for 48 hrs by […] dye staining based assay. In kind it is functional. In a few lines: as §2

PI3-kinase p110-alpha/p85-alpha, sequence (P27986 whole entry): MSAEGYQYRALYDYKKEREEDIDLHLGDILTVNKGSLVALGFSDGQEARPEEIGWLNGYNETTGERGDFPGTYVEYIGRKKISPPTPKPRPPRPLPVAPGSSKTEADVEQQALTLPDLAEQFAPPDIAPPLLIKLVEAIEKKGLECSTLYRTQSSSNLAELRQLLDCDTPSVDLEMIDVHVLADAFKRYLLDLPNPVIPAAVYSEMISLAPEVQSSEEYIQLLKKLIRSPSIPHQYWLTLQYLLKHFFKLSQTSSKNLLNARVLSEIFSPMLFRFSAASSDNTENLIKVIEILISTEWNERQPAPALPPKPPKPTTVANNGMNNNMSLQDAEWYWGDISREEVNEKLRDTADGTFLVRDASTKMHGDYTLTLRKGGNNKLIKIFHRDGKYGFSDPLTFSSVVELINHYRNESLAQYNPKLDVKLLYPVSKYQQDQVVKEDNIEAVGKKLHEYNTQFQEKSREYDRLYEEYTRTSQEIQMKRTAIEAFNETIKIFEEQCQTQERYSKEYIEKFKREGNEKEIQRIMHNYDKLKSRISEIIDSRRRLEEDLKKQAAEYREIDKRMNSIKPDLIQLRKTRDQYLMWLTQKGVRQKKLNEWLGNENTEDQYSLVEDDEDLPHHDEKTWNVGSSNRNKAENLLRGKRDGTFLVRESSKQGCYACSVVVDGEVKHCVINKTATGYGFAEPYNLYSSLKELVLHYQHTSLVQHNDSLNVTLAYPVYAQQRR
PI3-kinase p110-alpha/p85-alpha, sequence (P42336 whole entry): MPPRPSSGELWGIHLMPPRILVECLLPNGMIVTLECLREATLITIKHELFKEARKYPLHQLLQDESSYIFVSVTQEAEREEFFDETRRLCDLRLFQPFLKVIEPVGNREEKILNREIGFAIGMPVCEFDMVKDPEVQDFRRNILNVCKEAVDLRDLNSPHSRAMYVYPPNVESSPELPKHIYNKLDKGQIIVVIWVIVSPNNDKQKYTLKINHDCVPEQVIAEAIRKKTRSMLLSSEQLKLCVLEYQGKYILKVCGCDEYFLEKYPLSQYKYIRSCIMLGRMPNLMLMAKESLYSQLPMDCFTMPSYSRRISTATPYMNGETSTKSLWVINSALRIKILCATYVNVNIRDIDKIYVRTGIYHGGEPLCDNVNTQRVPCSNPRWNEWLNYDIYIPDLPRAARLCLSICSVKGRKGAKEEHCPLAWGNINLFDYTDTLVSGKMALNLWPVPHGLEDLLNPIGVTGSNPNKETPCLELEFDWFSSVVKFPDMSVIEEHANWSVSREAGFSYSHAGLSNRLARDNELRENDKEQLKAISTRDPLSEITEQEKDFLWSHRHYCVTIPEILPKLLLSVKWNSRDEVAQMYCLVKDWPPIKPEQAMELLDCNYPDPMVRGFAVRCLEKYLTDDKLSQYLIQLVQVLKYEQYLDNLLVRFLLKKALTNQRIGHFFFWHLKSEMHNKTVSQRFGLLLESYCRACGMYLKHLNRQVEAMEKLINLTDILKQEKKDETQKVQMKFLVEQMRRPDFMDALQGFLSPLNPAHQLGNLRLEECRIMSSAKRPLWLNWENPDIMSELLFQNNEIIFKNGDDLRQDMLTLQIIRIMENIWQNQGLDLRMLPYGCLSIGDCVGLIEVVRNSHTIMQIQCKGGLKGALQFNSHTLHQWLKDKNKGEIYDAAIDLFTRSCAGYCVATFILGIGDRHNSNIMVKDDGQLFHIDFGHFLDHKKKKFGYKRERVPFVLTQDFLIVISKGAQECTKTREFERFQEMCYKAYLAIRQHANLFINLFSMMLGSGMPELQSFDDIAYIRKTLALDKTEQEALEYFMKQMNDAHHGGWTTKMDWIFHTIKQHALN
Cyclin-dependent kinase 5/CDK5 activator 1, sequence (Q00535 whole entry): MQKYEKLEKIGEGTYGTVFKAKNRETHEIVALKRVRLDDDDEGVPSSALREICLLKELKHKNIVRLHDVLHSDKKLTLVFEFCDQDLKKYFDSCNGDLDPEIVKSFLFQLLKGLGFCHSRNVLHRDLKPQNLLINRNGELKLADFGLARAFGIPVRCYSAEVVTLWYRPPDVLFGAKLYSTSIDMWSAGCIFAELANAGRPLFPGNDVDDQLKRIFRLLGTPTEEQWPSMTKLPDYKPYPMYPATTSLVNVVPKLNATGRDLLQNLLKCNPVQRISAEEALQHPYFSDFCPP
Cyclin-dependent kinase 5/CDK5 activator 1, sequence (Q15078 whole entry, further chain): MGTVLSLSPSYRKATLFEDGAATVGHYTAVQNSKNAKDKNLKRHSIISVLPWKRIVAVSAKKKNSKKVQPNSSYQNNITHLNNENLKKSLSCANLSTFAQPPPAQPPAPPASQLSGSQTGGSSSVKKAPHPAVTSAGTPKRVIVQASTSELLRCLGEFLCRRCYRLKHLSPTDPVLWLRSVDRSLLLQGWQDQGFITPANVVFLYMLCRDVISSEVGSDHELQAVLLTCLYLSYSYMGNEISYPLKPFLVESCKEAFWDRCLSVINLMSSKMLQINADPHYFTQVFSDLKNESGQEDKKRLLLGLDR

For orientation: IC50 means the concentration that gives 50% inhibition. Take `COc1ccc2c(c1)c1c(C)n[nH]c(=O)c1n2Cc1cccc([N+](=O)[O-])c1`: the IC50 in data set [1] was greater than 10 µM; in data set [2], greater than 10 µM; in [3], 1.8 µM; in data set [4], 1.5 µM; in data set [5] it was 5 µM; in data set [6], 4 µM. Moreover, the IC50 was 4 µM in data set [7], 2.5 µM in data set [8], 4 µM in data set [9] and 2 µM in [10]. The Activity in data set [11], in [12] and in [13] was 50% each time.
For the compound `COc1ccc2c(c1)c1c(C)n[nH]c(=O)c1n2Cc1ccc(C#N)cc1`, the IC50 in [1] was greater than 10 µM; in data set [2], greater than 10 µM; in data set [3], 2.9 µM; in data set [4] it was 2 µM; in data set [5], 6 µM; in data set [6], 2 µM. For the same compound, the IC50 came to 4 µM in [7], 2 µM in data set [8], 2 µM in data set [9] and 5 µM in data set [10]. Besides, the Activity in [12] worked out at 50%.
For `Oc1cccc(-c2nc(N3CCOCC3)c3oc4ncccc4c3n2)c1` [PI-103], the IC50 stood at 1.5 µM in data set [4]; 0.9 µM in data set [5]; 15 µM in data set [6]; 1 µM in [7]; 1.5 µM in data set [8]; 3 µM in data set [9]. The compound further had an IC50 in data set [10] of 1.5 µM. In addition, the values for the Activity in data set [14], in data set [15] and in data set [13] were 40%, 30% and 30%, respectively.
